The target in experiment [1] is T1, Aminopeptidase N (Sus scrofa, UniProt P15145).
T1 sequence (P15145 whole entry): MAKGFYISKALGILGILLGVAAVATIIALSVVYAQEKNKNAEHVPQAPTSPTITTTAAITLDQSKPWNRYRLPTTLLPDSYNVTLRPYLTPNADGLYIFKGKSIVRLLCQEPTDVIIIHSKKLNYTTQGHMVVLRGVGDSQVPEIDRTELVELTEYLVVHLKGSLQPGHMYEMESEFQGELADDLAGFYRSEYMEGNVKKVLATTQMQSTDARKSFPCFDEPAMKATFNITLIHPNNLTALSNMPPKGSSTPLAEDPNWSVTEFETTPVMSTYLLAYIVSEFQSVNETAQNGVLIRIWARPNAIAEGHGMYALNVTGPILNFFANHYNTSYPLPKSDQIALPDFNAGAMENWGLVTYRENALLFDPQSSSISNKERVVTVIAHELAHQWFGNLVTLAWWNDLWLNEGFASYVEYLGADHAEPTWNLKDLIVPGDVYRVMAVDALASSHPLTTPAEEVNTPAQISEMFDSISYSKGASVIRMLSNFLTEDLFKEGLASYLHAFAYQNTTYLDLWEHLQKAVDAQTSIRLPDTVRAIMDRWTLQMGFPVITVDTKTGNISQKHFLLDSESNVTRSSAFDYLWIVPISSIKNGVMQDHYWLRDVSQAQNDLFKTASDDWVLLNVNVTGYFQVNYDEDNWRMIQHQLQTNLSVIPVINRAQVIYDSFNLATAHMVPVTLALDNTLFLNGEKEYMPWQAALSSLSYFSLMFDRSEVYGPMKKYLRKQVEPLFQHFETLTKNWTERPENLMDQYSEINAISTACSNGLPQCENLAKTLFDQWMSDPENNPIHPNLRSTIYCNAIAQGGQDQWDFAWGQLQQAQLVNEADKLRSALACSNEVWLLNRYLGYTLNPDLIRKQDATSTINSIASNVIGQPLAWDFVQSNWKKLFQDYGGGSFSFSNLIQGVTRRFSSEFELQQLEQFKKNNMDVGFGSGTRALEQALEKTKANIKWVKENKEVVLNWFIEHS
Put plainly: Inhibition of pig kidney microsomal APN assessed as hydrolysis of L-Leu-p-nitroanilide after 1 hr by spectrophotometry. The gist of the method:
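Porcine kidney microsomal aminopeptidase in 50 mM PBS, pH 7.2, with L-Leu-p-nitroanilide as substrate. Incubated with a range of inhibitor concentrations at 37 °C. Triplicate experiments, reported as mean ± standard deviation.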

Experiment [2] addresses 72 kDa type IV collagenase (Homo sapiens, UniProt P08253). Put plainly: Inhibition of human MMP-2 after 30 mins by spectrophotometry. The essentials: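 MMP-2 was incubated with synthetic substrate and inhibitor in 50 mM sodium borate, pH 8.5, for 30 min at 37 °C. TNBS (0.03%, m/v) was then added for 20 min at room temperature. Absorbance was read at 450 nm. IC50 is the mean ± standard deviation of triplicate experiments.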

The nature of experiment [3]: Selectivity ratio of IC50 for MMP-2 to IC50 for pig kidney microsomal APN.
The target in experiment [4] is Aminopeptidase N (Homo sapiens, UniProt P15144). Put plainly: Inhibition of APN in human HL60 cells assessed as hydrolysis of L-Leu-p-nitroanilide by spectrophotometry. Type of experiment: cell-based, HL-60. The gist of the method: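 Intact HL-60 cells suspended in PBS (1×10^5/well) served as the enzyme source, with L-Leu-p-nitroanilide as substrate. Cells were incubated at 37 °C with a range of inhibitor concentrations. Values are means of three independent experiments.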

For experiment [5], the system named is HL-60. The experiment can be described thus: Antiproliferative activity against human HL60 cells expressing high levels of APN after 48 hrs by MTT assay. Type of experiment: functional, cell-based. The settings on record: HL-60, 48 h. The gist of the method: (§1)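 Cells kept in RPMI1640 plus 10% FBS at 37 °C, 5% CO2. Seeded 1×10^4/well and grown 4 h before inhibitors were added over a range of concentrations. After 48 h exposure, MTT (0.5 mg/mL) was added and the formazan dissolved in DMSO. Read-out was OD at 570 nm.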
In general terms: Tetrazolium dyes change colour on reduction, which living cells bring about.

For experiment [6], the system named is MDA-MB-231. Put plainly: Antiproliferative activity against human MDA-MB-231 cells expressing low levels of APN after 48 hrs by MTT assay. Type of experiment: functional, cell-based. The settings on record: MDA-MB-231, 48 h. The gist of the method: as §1

Structures are written as SMILES. Where only a bound is given, the exact number is not on record here.

Chain of Aminopeptidase N (Homo sapiens, UniProt P15144) (P15144 whole entry): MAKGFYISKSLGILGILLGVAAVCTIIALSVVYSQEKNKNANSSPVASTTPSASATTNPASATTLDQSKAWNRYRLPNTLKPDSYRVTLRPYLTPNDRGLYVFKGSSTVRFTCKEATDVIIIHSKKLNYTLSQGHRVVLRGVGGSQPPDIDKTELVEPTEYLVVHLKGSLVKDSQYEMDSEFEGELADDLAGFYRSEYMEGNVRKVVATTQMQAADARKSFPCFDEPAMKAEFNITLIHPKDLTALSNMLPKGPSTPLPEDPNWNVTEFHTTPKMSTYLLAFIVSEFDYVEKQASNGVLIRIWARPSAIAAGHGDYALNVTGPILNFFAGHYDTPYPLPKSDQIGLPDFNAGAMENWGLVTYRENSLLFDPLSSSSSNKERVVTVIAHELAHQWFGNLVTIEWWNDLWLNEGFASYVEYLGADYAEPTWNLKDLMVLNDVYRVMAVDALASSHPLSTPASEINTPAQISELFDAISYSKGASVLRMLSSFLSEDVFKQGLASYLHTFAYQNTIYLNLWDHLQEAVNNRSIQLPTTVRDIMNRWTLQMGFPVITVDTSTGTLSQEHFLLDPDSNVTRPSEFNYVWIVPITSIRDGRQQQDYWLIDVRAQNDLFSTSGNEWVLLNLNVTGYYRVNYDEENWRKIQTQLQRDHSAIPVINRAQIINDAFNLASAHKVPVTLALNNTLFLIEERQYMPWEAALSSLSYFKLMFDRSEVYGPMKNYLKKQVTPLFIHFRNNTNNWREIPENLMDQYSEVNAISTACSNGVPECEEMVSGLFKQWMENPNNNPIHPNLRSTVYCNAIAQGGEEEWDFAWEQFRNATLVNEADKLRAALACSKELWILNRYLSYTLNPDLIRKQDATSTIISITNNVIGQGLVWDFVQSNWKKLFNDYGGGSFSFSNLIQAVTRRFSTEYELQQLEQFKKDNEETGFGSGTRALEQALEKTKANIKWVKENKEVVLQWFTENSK
Chain of 72 kDa type IV collagenase (P08253 whole entry): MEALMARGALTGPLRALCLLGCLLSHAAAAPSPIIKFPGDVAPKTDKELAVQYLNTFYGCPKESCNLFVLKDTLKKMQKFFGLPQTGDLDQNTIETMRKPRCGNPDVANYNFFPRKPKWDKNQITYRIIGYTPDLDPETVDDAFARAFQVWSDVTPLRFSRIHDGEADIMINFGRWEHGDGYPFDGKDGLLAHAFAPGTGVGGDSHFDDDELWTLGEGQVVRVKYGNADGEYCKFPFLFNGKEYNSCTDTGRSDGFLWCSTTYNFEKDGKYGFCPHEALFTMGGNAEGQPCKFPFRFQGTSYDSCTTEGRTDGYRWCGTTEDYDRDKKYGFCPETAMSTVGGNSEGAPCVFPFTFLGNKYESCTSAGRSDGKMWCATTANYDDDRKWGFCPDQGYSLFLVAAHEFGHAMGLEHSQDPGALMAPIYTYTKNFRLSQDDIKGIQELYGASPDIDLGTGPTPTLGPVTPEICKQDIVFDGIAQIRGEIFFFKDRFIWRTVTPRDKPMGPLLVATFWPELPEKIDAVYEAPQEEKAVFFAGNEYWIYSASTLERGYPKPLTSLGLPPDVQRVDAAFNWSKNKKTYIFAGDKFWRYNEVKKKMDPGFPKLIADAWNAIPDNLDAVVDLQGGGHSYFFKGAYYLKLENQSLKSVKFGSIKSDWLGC

For orientation: IC50 means the point on the concentration scale where inhibition reaches its midpoint. Regarding `N[C@@H](CS)C(=O)NC[C@H](N)[C@@H](O)c1ccc([N+](=O)[O-])cc1`, the half-inhibitory concentration (IC50) in experiment [1] worked out at 12.4 µM; in experiment [2], 152 µM; in experiment [4] it was 248 µM; in experiment [5], 2.32 mM; in experiment [6], 4.22 mM. For the same molecule, in experiment [3], the Ratio IC50 amounted to 12.7.
Take `N[C@H](Cc1ccccc1)C(=O)N[C@@H](CO)C(=O)NC[C@H](N)[C@@H](O)c1ccc([N+](=O)[O-])cc1`: the concentration for half-maximal inhibition (IC50) stood at 21.6 µM in experiment [1] and 110 µM in experiment [2]. In experiment [3], the Ratio IC50 is 5.
On the same counts, the results for `N[C@H](Cc1ccccc1)C(=O)NC[C@H](N)[C@@H](O)c1ccc([N+](=O)[O-])cc1` are 42.2 µM, 67.4 µM and 1.6.
On to `CC(C)C[C@H](N)C(=O)N[C@H](Cc1ccccc1)C(=O)NC[C@H](N)[C@@H](O)c1ccc(I)cc1`, for which the 50% inhibitory concentration (IC50) in experiment [1] amounted to 11.3 µM; in experiment [2] it was 86.6 µM. In addition, in experiment [3], the Ratio IC50 turned out to be 7.7.
The matching figures for `Nc1ccc([C@H](O)[C@@H](N)CNC(=O)[C@H](N)Cc2ccccc2)cc1`: 141 µM, 149 µM and 1.1.
Turning to `CC(C)C[C@H](N)C(=O)N[C@H](Cc1ccccc1)C(=O)NC[C@H](N)[C@@H](O)c1ccc(N)cc1`, the 50% inhibitory concentration (IC50) in experiment [1] was determined as 6.1 µM; in experiment [2] it was 134 µM; in experiment [4] it was 39.4 µM; in experiment [5] it was 1.34 mM; in experiment [6], 3.65 mM. The Ratio IC50 in experiment [3] came to 22.3.
For the molecule `CC(C)C[C@H](N)C(=O)N[C@H](Cc1ccccc1)C(=O)NC[C@H](N)[C@@H](O)c1ccc([N+](=O)[O-])cc1`, the IC50 came to 9.4 µM in experiment [1]; 173 µM in experiment [2]; 290 µM in experiment [4]; 2.15 mM in experiment [5]; 1.32 mM in experiment [6]. In addition, the Ratio IC50 in experiment [3] stood at 19.2.
For `N[C@@H](Cc1ccc(O)cc1)C(=O)NC[C@H](N)[C@@H](O)c1ccc(I)cc1`, the IC50 came out at 21.6 µM in experiment [1] and 42.2 µM in experiment [2]. For the same molecule, the Ratio IC50 in experiment [3] came to 2.
Turning to `N[C@H](Cc1ccccc1)C(=O)N[C@H](Cc1ccccc1)C(=O)NC[C@H](N)[C@@H](O)c1ccc(I)cc1`, the IC50 is over 1000 µM in experiment [1] and 107 µM in experiment [2]. The Ratio IC50 in experiment [3] was under 0.1.
The matching figures for `N[C@@H](CO)C(=O)NC[C@H](N)[C@@H](O)c1ccc([N+](=O)[O-])cc1`: 423 µM, 331 µM and 0.8.
The matching figures for `CC(C)C[C@H](N)C(=O)NC[C@H](N)[C@@H](O)c1ccc(N)cc1`: 63.2 µM, 119 µM and 1.9.
In the case of `N[C@@H](Cc1ccc(O)cc1)C(=O)NC[C@H](N)[C@@H](O)c1ccc([N+](=O)[O-])cc1`, the concentration for half-maximal inhibition (IC50) in experiment [1] is 39.2 µM; in experiment [2], 61.3 µM. In experiment [3], the Ratio IC50 was determined as 1.6.
The matching figures for `N[C@@H](CNC(=O)[C@@H]1Cc2ccc(O)cc2CN1)[C@@H](O)c1ccc([N+](=O)[O-])cc1`: 441 µM, over 1000 µM and over 2.3.
Consider `NC[C@H](O)C(=O)N[C@H](Cc1ccccc1)C(=O)NC[C@H](N)[C@@H](O)c1ccc([N+](=O)[O-])cc1`, for which the half-maximal inhibitory concentration (IC50) in experiment [1] came to 6.5 µM; in experiment [2], 40.6 µM; in experiment [4], 66.3 µM; in experiment [5] it was 2.04 mM; in experiment [6], 4.13 mM. For the same molecule, in experiment [3], the Ratio IC50 stood at 6.3.
Turning to `NC[C@H](N)[C@@H](O)c1ccc([N+](=O)[O-])cc1`, the values for the IC50 in experiment [1] and in experiment [2] were 894 µM and over 1000 µM, respectively. Further, in experiment [3], the Ratio IC50 is over 1.1.
The matching figures for `Nc1ccc([C@H](O)[C@@H](N)CNC(=O)[C@@H](Cc2ccccc2)NC(=O)[C@H](N)Cc2ccccc2)cc1`: 30.6 µM, 40.4 µM and 1.3.
As for `CC(C)C[C@H](NC(=O)[C@H](N)Cc1ccccc1)C(=O)NC[C@H](N)[C@@H](O)c1ccc(N)cc1`, the IC50 in experiment [1] came out at 31.6 µM; in experiment [2], 94 µM. For the same molecule, the Ratio IC50 in experiment [3] was found to be 3.
The matching figures for `CC(C)C[C@H](N)C(=O)NC[C@H](N)[C@@H](O)c1ccc([N+](=O)[O-])cc1`: 80.6 µM, 143 µM and 1.8.
Take `NC[C@H](O)C(=O)NC[C@H](N)[C@@H](O)c1ccc([N+](=O)[O-])cc1`: the half-inhibitory concentration (IC50) in experiment [1] worked out at 164 µM; in experiment [2] it was 100 µM.
In the case of `N[C@H](Cc1ccccc1)C(=O)NC[C@H](O)C(=O)NC[C@H](N)[C@@H](O)c1ccc([N+](=O)[O-])cc1`, the IC50 in experiment [1] stood at 17.6 µM; in experiment [2], 109 µM; in experiment [4], 616 µM; in experiment [5], 3.15 mM; in experiment [6], 7.32 mM. Further, the Ratio IC50 in experiment [3] was 6.1.
With `CC(C)C[C@H](NC(=O)[C@H](N)Cc1ccccc1)C(=O)NC[C@H](N)[C@@H](O)c1ccc(I)cc1`, the 50% inhibitory concentration (IC50) in experiment [1] turned out to be 105 µM; in experiment [2] it was 52.7 µM. Moreover, in experiment [3], the Ratio IC50 came out at 0.5.
As for `N[C@H](Cc1ccccc1)C(=O)N[C@H](Cc1ccccc1)C(=O)NC[C@H](N)[C@@H](O)c1ccc([N+](=O)[O-])cc1`, the IC50 worked out at 134 µM in experiment [1] and 44.1 µM in experiment [2]. The Ratio IC50 in experiment [3] was 0.3.
Take `CC(C)C[C@H](NC(=O)[C@@H](O)[C@H](N)Cc1ccccc1)C(=O)O` [UBENIMEX]: the results for the IC50 in experiment [2] and in experiment [6] were 120 µM and 5.08 mM, respectively.
With `Nc1ccc([C@H](O)[C@@H](N)CNC(=O)[C@@H](N)Cc2ccc(O)cc2)cc1`, the IC50 in experiment [1] stood at 114 µM; in experiment [2], 111 µM. The Ratio IC50 in experiment [3] was 1.
On the same counts, the results for `CC(C)C[C@H](NC(=O)[C@@H](O)CN)C(=O)NC[C@H](N)[C@@H](O)c1ccc([N+](=O)[O-])cc1` are 19.6 µM, 83.9 µM and 4.2.
Regarding `NCCCC[C@H](N)C(=O)NC[C@H](N)[C@@H](O)c1ccc([N+](=O)[O-])cc1`, the 50% inhibitory concentration (IC50) is 50.1 µM in experiment [1] and 84.3 µM in experiment [2]. The Ratio IC50 in experiment [3] stood at 1.7.
Turning to `CC(C)C[C@H](N)C(=O)NC[C@H](N)[C@@H](O)c1ccc(I)cc1`, the IC50 in experiment [1] came out at 30.6 µM; in experiment [2], 120 µM. The Ratio IC50 in experiment [3] is 3.9.
The matching figures for `CC(C)C[C@H](NC(=O)[C@H](N)Cc1ccccc1)C(=O)NC[C@H](N)[C@@H](O)c1ccc([N+](=O)[O-])cc1`: 74.7 µM, 106 µM and 1.4.
Consider `NCCCC[C@H](N)C(=O)NC[C@H](N)[C@@H](O)c1ccc(N)cc1`, for which the IC50 was 136 µM in experiment [1] and 157 µM in experiment [2]. The Ratio IC50 in experiment [3] worked out at 1.2.

Values taken from ChEMBL document CHEMBL1817563, “Novel aminopeptidase N (APN/CD13) inhibitors derived from chloramphenicol amine” (Bioorg Med Chem, 2011).
